Data set [1] can be described thus: Insulin absorption upon s.c. neck dosing in HFD and LFD rats. In kind it is in vivo, Male Sprague Dawley rats. The settings on record: 12 nmol, HFD n = 22, LFD n = 10, p < 0.01. In a few lines: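 Rats aged 33–34 weeks, fed a high-fat (60% fat to 22 weeks, then 45%) or low-fat (10% fat) diet from weaning, received 12 nmol test insulin (20 μL) s.c. in the neck. Sublingual-vein blood was drawn at 5, 15 and 60 min, and plasma levels were measured by luminescent oxygen channelling immunoassay. Each rat was dosed five times; mean ± SEM.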

The format of data set [2] is in vivo, Male Sprague Dawley rats. The settings on record: anaesthetized rats, s.c. 20 μL insulin aspart/iomeprol 80/20; p < 0.001. In a few lines:
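Male rats on a high-fat diet (60% fat from weaning to 22 weeks, then 45%) or a low-fat diet (10% fat), aged 36–38 weeks, were isoflurane-anaesthetized. They received 20 μL test insulin mixed 80/20 with iomeprol s.c. in the neck or flank. μCT scans ran to 13 min (neck) or 17 min (flank). Tail blood was taken at 5 and 15 min and measured by luminescent oxygen channelling immunoassay. Three (neck) or four (flank) repeats per rat; mean ± SEM.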

insulin aspart: the “area under the curve (AUC0–60 min), HFD compared with LFD group” value in data set [1] was “reduced”. Besides, the “mean insulin concentration at 5 and 15 min, flank compared with neck dosing” value in data set [2] is recorded as “significantly lower”.

The values above are taken from PMC6587326 (Obesity Science & Practice, 2019).
